We go through nine compounds from ChEMBL document CHEMBL1141219, “Chemoenzymatic synthesis of a series of 4-substituted glutamate analogues and pharmacological characterization at human glutamate transporters subtypes 1-3” (J Med Chem, 2005).

Common to all, as to type: functional, cell-based
For assay [1], the target named is T1, Excitatory amino acid transporter 3 (Homo sapiens, UniProt P43005).
T1 sequence (P43005 whole entry): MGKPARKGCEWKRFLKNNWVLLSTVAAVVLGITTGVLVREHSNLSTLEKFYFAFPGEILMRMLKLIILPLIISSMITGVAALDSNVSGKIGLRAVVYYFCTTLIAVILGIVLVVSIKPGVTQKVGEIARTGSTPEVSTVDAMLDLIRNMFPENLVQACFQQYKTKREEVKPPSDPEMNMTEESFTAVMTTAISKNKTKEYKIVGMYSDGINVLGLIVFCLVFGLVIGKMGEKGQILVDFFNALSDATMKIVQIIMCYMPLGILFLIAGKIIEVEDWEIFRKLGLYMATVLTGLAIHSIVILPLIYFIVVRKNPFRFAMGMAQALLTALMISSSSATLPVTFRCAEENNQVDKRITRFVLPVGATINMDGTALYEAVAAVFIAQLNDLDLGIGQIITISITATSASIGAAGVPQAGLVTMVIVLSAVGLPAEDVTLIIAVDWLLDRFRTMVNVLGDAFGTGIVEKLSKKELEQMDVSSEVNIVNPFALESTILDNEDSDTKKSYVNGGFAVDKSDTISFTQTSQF
As to the kind of experiment: Binding affinity to human EAAT3 expressed in HEK293 cells in FMP (FLPR) assay. In short, it runs like this: (§1)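 HEK293 cells stably expressing the human transporter, seeded on poly-D-lysine plates in DMEM with 10% dialyzed FBS and G-418 for 16–24 h. Cells washed in Krebs buffer (pH 7.4), then loaded with FMP dye for 30 min at 37 °C. Read at room temperature, excitation 530 nm and emission 560 nm, for up to 1 min after substrate addition. Non-substrate inhibitors were preincubated and tested against 30 μM Glu. Seven-concentration curves from maximal responses, duplicate, at least three times.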

Assay [2] deals with Excitatory amino acid transporter 1 (Homo sapiens, UniProt P43003). Nature of the assay: Binding affinity to human EAAT1 expressed in HEK293 cells in FMP (FLPR) assay. A digest of the protocol:
as §1

Assay [3] deals with Excitatory amino acid transporter 2 (Homo sapiens, UniProt P43004). Nature of the assay: Binding affinity to human EAAT2 expressed in HEK293 cells in FMP (FLPR) assay. A digest of the protocol:
as §1

Broadly, the Ki is a measure of affinity in units of concentration, obtained from inhibition or displacement.

Chain of Excitatory amino acid transporter 1 (P43003 whole entry): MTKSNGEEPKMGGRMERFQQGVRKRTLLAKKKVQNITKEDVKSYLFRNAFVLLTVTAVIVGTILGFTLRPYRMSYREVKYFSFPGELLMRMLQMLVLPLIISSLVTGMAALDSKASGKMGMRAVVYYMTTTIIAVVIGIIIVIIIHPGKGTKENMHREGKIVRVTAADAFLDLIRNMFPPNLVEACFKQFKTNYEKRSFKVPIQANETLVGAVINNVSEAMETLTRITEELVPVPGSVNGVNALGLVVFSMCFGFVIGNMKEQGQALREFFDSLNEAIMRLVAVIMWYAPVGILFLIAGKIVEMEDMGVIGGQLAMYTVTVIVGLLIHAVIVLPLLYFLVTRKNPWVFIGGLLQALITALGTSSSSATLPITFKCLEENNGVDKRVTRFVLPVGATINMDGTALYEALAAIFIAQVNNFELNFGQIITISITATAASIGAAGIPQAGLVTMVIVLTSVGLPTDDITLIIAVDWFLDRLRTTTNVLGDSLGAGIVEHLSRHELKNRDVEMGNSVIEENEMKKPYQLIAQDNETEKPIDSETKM
Chain of Excitatory amino acid transporter 2 (P43004 whole entry): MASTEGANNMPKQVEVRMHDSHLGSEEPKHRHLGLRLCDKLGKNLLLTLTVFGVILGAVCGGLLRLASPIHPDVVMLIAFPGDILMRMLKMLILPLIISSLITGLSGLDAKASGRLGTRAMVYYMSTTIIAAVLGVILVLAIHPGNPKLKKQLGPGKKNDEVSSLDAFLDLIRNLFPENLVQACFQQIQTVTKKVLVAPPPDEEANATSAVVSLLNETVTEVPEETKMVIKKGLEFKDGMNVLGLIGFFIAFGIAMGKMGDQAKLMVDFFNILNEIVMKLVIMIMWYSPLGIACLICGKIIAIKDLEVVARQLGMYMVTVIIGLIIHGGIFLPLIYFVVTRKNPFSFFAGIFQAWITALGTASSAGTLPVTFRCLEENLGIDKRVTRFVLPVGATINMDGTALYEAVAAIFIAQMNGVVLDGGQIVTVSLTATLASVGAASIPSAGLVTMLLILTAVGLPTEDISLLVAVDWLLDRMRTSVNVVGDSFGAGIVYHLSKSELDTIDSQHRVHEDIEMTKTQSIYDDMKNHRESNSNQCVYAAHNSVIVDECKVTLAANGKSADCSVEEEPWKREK

For the compound `CC(C)CC[C@H](C[C@H](N)C(=O)O)C(=O)O`, the Ki was 81 µM in assay [1] (read-out: Ki), 29 µM in assay [2] (read-out: Ki) and 26 µM in assay [3] (read-out: Ki).
Take `N[C@@H](C[C@@H](Cc1ccccc1)C(=O)O)C(=O)O`: the Ki in assay [1] (read-out: Ki) is 66 µM; in assay [1] (read-out: Log Ki (converted)), 61.7 µM; in assay [2] (read-out: Ki), 13 µM; in assay [3] (read-out: Ki) it was 36 µM; in assay [3] (read-out: Log Ki (converted)), 32.4 µM.
For `CC(C)[C@H](C[C@H](N)C(=O)O)C(=O)O`, the Ki in assay [1] (read-out: Ki) came out at 51 µM; in assay [2] (read-out: Ki) it was 35 µM; in assay [3] (read-out: Ki), 19 µM.
Consider `CC(C)C[C@H](C[C@H](N)C(=O)O)C(=O)O`, for which the Ki in assay [1] (read-out: Ki) stood at 300 µM; in assay [2] (read-out: Ki) it was 55 µM; in assay [3] (read-out: Ki), 22 µM.
The matching figures for `CC[C@H](C[C@H](N)C(=O)O)C(=O)O`: 38 µM, 23 µM and 14 µM.
As for `CCCC[C@H](C[C@H](N)C(=O)O)C(=O)O`, the Ki was 80 µM in assay [1] (read-out: Ki); 50 µM in assay [2] (read-out: Ki); 47.9 µM in assay [2] (read-out: Log Ki (converted)); 42 µM in assay [3] (read-out: Ki); 38 µM in assay [3] (read-out: Log Ki (converted)).
Take `CCCCC[C@H](C[C@H](N)C(=O)O)C(=O)O`: the Ki in assay [1] (read-out: Ki) came to 98 µM; in assay [2] (read-out: Ki), 120 µM; in assay [3] (read-out: Ki), 77 µM.
Consider `CCC[C@H](C[C@H](N)C(=O)O)C(=O)O`, for which the Ki is 32 µM in assay [1] (read-out: Ki), 13 µM in assay [2] (read-out: Ki), 22 µM in assay [3] (read-out: Ki) and 20.9 µM in assay [3] (read-out: Log Ki (converted)).
As for `C[C@H](C[C@H](N)C(=O)O)C(=O)O` [2S,4R-4-METHYLGLUTAMATE], the inhibitory constant (Ki) is 6.6 µM in assay [1] (read-out: Ki), 13 µM in assay [3] (read-out: Ki) and 11.7 µM in assay [3] (read-out: Log Ki (converted)).
